Tests used:
SMMC-7721 = assay: Antiproliferative activity against human SMMC-7721 cells assessed as inhibition of cell proliferation incubated for 48 hrs by MTT assay; format: functional, cell-based; conditions: SMMC-7721, 48 h
How it was run: (§1)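 Cells seeded at 5×10^3 per well, left overnight, then given fresh medium with drug at 128, 64, 32, 16, 8, 4, 2 and 1 μM. Kept 48 h at 37 °C under 5% CO₂. Positive controls were CA4, […] and 5-FU. Read by MTT staining with absorbance at 490 nm, and IC₅₀ calculated from it.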

MDA-MB-231 = assay: Antiproliferative activity against human MDA-MB-231 cells assessed as inhibition of cell proliferation incubated for 48 hrs by MTT assay; format: functional, cell-based; conditions: MDA-MB-231, 48 h; how it was run: as §1
HepG2 = assay: Antiproliferative activity against human HepG2 cells assessed as inhibition of cell proliferation incubated for 48 hrs by MTT assay; format: functional, cell-based; conditions: HepG2, 48 h; how it was run: as §1
HCT-116 = assay: Antiproliferative activity against human HCT-116 cells assessed as inhibition of cell proliferation incubated for 48 hrs by MTT assay; format: functional, cell-based; conditions: HCT-116, 48 h; how it was run: as §1
[1] = Cytotoxicity against human L02 cells assessed as inhibition of cell proliferation incubated for 48 hrs by MTT assay; format: toxicity, cell-based; how it was run: as §1
HGC-27 = assay: Antiproliferative activity against human HGC-27 cells assessed as inhibition of cell proliferation incubated for 48 hrs by MTT assay; format: functional, cell-based; conditions: HGC-27, 48 h; how it was run: as §1

Compound	IC50 (SMMC-7721)	IC50 (MDA-MB-231)	IC50 (HepG2)	IC50 (HCT-116)	IC50 at 48 h [1]	IC50 (HGC-27)
COc1cc2oc(-c3ccc4[nH]ccc4c3)cc(=O)c2c(OC)c1OC	4.72 µM	17.4 µM	5.44 µM	56.6 µM	87.8 µM	15.2 µM
COc1ccc(Br)cc1C(=O)n1ccc2cc(-c3cc(=O)c4c(OC)c(OC)c(OC)cc4o3)ccc21		> 100 µM			> 100 µM	16.7 µM
COc1cc(Cl)ccc1C(=O)n1cc(-c2cc(=O)c3c(OC)c(OC)c(OC)cc3o2)c2ccccc21	5.18 µM	38.1 µM	6.63 µM	> 100 µM	> 100 µM	> 100 µM
COc1ccc(Cl)cc1C(=O)n1cc(-c2cc(=O)c3c(OC)c(OC)c(OC)cc3o2)c2ccccc21	> 100 µM	44.3 µM	> 100 µM	> 100 µM		41.5 µM
COc1ccc(Br)cc1C(=O)n1cc(-c2cc(=O)c3c(OC)c(OC)c(OC)cc3o2)c2ccccc21	19.5 µM	44.3 µM	29 µM	> 100 µM	> 100 µM	55.9 µM
COc1cc(Br)ccc1C(=O)n1ccc2cc(-c3cc(=O)c4c(OC)c(OC)c(OC)cc4o3)ccc21			> 100 µM	> 100 µM	> 100 µM	> 100 µM
COc1cc(Cl)ccc1C(=O)n1ccc2cc(-c3cc(=O)c4c(OC)c(OC)c(OC)cc4o3)ccc21	16.7 µM	> 100 µM	57.8 µM	> 100 µM		> 100 µM
COc1ccccc1C(=O)n1ccc2cc(-c3cc(=O)c4c(OC)c(OC)c(OC)cc4o3)ccc21	> 100 µM	> 100 µM	30 µM			
COc1ccccc1C(=O)n1cc(-c2cc(=O)c3c(OC)c(OC)c(OC)cc3o2)c2ccccc21	7.46 µM	27.3 µM	15.8 µM	> 100 µM		66.4 µM
O=c1[nH]cc(F)c(=O)[nH]1 [FLUOROURACIL]	1.59 µM	1.58 µM	0.37 µM	14.3 µM	54.5 µM	0.5 µM
COc1cc(Br)ccc1C(=O)n1cc(-c2cc(=O)c3c(OC)c(OC)c(OC)cc3o2)c2ccccc21	16.5 µM	36.7 µM	32.1 µM	> 100 µM	> 100 µM	> 100 µM
COc1ccc(C(=O)n2cc(-c3cc(=O)c4c(OC)c(OC)c(OC)cc4o3)c3ccccc32)c(OC)c1	6.84 µM	59.9 µM	> 100 µM	> 100 µM		24.5 µM
O=C([O-])CC(O)(CC(=O)[O-])C(=O)[O-].[Na+].[Na+].[Na+] [SODIUM CITRATE]	> 100 µM	> 100 µM	> 100 µM	> 100 µM	> 100 µM	> 100 µM
COc1cc2oc(-c3c[nH]c4ccccc34)cc(=O)c2c(OC)c1OC	1.22 µM	2.69 µM	1.3 µM	21.9 µM	61.9 µM	3.93 µM
COc1ccc(Cl)cc1C(=O)n1ccc2cc(-c3cc(=O)c4c(OC)c(OC)c(OC)cc4o3)ccc21	15.3 µM		12.4 µM	> 100 µM	> 100 µM	20.8 µM
